# Source: ChEMBL document CHEMBL3769305, “Glucose-functionalized amino-OPEs as biocompatible photosensitizers in PDT” (Eur J Med Chem, 2016)
# Calls of active or inactive are those of the source. The calls are words filed in the database; no cut-off is given here.
# Legend:
# [1] = Drug uptake in human Hep2 cells at 1 uM after 6 hrs by fluorescence microscopy; assay type: ADME, cell-based; conditions: hep-2, 6 h
# In short: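 Cells on glass coverslips at 60–70% confluence were exposed to 1×10^-6 M compound in medium with 1% FBS (DMSO <0.5%) for 6 h at 37 °C. After two PBS washes they were imaged live under UV excitation (365 nm), with blue excitation (460–490 nm) also used. Untreated cells served as autofluorescence controls.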
# [2] = Drug uptake in endoplasmic reticulum of human Hep2 cells at 1 uM after 6 hrs by ER-tracker dye-based fluorescence microscopy; assay type: ADME, cell-based; conditions: hep-2, 6 h
# In short: (§1)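 Cells grown on glass coverslips were incubated with 1×10^-6 M photosensitizer for 6 h at 37 °C, washed twice in PBS and imaged live by fluorescence microscopy. Organelle probes (ER-Tracker, ex 374/em 430 nm; NBD-Golgi, ex 466/em 536 nm) were applied for 30 min at the supplier's concentrations, and their patterns were compared with the compound signal.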
# [3] = Drug uptake in golgi apparatus of human HeLa cells at 1 uM after 6 hrs by NBD dye-based fluorescence microscopy; assay type: ADME, cell-based; in short: as §1
# [4] = Drug uptake in golgi apparatus of human Hep2 cells at 1 uM after 6 hrs by NBD dye-based fluorescence microscopy; assay type: ADME, cell-based; conditions: hep-2, 6 h; in short: as §1
# [5] = Dark toxicity against human Hep2 cells assessed as cell survival at 10 uM incubated for 6 hrs measured after 24 hrs by MTT assay; assay type: cell-based, HEp-2; conditions: read-out: Survival
# In short: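 Cells (HaCaT and HeLa in DMEM, HEp-2 in RPMI, each with 10% FBS, at 37 °C and 5% CO2) were treated at 60–70% confluence. The compound was added from a 10^-3 M DMSO stock in medium with 1% FBS (final DMSO <0.5%) at 3·10^-6 to 2.5·10^-5 M and kept in the dark (6 h per table footnote, 18 h per methods). After 24 h, MTT at 50 µg/mL for 4 h, read at 542 nm as % of control OD.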
# [6] = Phototoxicity against human Hep2 cells incubated for 6 hrs followed by UV irradiation at 0.25 J/cm'2 measured after 24 hrs by MTT assay; assay type: functional, HEp-2
# In short: (§2)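 Cultures at 60–70% confluence were loaded with the photosensitizer for 6 h in medium with 1% FBS and <0.5% DMSO. Medium was then replaced and cells were irradiated with UVA (300–400 nm, 15.9 W/m² at 10 cm), then washed and kept in complete medium for 24 h. Survival was read by MTT (50 µg/mL, 4 h, 542 nm) as % of untreated control OD.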
# [7] = system: HaCaT; test: Phototoxicity against human HaCaT cells assessed as cell lethality at 3 to 250 uM incubated for 6 hrs followed by UV irradiation at 0.5 J/cm'2 measured after 24 hrs by MTT assay; assay type: cell-based; in short: as §2
# [8] = system: HeLa; test: Phototoxicity against human HeLa cells assessed as cell lethality at 3 to 250 uM incubated for 6 hrs followed by UV irradiation at 0.5 J/cm'2 measured after 24 hrs by MTT assay; assay type: functional; in short: as §2
# [9] = Phototoxicity against human Hep2 cells assessed as cell lethality at 3 to 250 uM incubated for 6 hrs followed by UV irradiation at 0.5 J/cm'2 measured after 24 hrs by MTT assay; assay type: functional, HEp-2; in short: as §2
# [10] = system: HaCaT; test: Phototoxicity against human HaCaT cells assessed as cell lethality at 3 to 250 uM incubated for 6 hrs followed by UV irradiation at 1 J/cm'2 measured after 24 hrs by MTT assay; assay type: cell-based; in short: as §2
# [11] = system: HeLa; test: Phototoxicity against human HeLa cells assessed as cell lethality at 3 to 250 uM incubated for 6 hrs followed by UV irradiation at 1 J/cm'2 measured after 24 hrs by MTT assay; assay type: functional; in short: as §2
# [12] = Phototoxicity against human Hep2 cells assessed as cell lethality at 3 to 250 uM incubated for 6 hrs followed by UV irradiation at 2 J/cm'2 measured after 24 hrs by MTT assay; assay type: functional, HEp-2; in short: as §2
# [13] = system: HaCaT; test: Induction of cell morphological changes in human HaCaT cells assessed as appearance of necrotic cells with loss of membrane integrity at 3 to 5 uM after 24 hrs by Hoechst 33258 staining-based phase contrast microscopy in presence of UVA light
# [14] = system: HeLa; test: Induction of cell morphological changes in human HeLa cells assessed as cellular stretching at 3 to 5 uM after 24 hrs by Hoechst 33258 staining-based phase contrast microscopy in presence of UVA light; assay type: functional
# [15] = system: HeLa; test: Induction of morphological changes in human HeLa cells assessed as nuclear retraction at LD50 after 24 hrs by Hoechst 33258 staining-based fluorescence microscopy in presence of UVA light; assay type: functional, cell-based
# [16] = system: HEp-2; test: Induction of morphological changes in human Hep2 cells assessed as nuclear retraction at LD50 after 24 hrs by Hoechst 33258 staining-based fluorescence microscopy in presence of UVA light; assay type: functional, cell-based
# [17] = system: HaCaT; test: Induction of apoptotic morphological changes in human HaCaT cells at LD50 after 24 hrs by Hoechst 33258 staining-based fluorescence microscopy in presence of UVA light; assay type: cell-based
# [18] = system: HeLa; test: Induction of necrotic morphological changes in human HeLa cells at LD50 after 24 hrs by Hoechst 33258 staining-based fluorescence microscopy in presence of UVA light; assay type: functional, cell-based
# [19] = system: HEp-2; test: Induction of necrotic morphological changes in human Hep2 cells at LD50 after 24 hrs by Hoechst 33258 staining-based fluorescence microscopy in presence of UVA light; assay type: functional, cell-based
# [20] = system: HeLa; test: Increase in mitotic nuclei level in human HeLa cells at LD50 after 24 hrs by Hoechst 33258 staining-based fluorescence microscopy in presence of UVA light; assay type: functional, cell-based
# [21] = system: HEp-2; test: Increase in mitotic nuclei level in human Hep2 cells at LD50 after 24 hrs by Hoechst 33258 staining-based fluorescence microscopy in presence of UVA light; assay type: functional, cell-based
# [22] = system: HEp-2; test: Induction of apoptosis in human Hep2 cells at LD50 after 24 hrs by acridine orange/ethidium bromide staining-based assay in presence of 0.25 to 0.5 J/cm'2 UVA light; assay type: functional, cell-based
# [23] = system: HeLa; test: Induction of microtubule disruption in human HeLa cells assessed as appearance of extrapoles at LD50 after 24 hrs by immunofluorescence assay in presence of UVA light; assay type: cell-based
# [24] = system: HEp-2; test: Induction of microtubule disruption in human Hep2 cells assessed as appearance of extrapoles at LD50 after 24 hrs by immunofluorescence assay in presence of UVA light; assay type: cell-based
# [25] = system: HeLa; test: Induction of microtubule disruption in human HeLa cells assessed as increase in altered metaphase at LD50 after 24 hrs by immunofluorescence assay in presence of UVA light; assay type: cell-based
# [26] = Induction of microtubule disruption in human HaCaT cells assessed as increase in altered metaphase at LD50 after 24 hrs by immunofluorescence assay in presence of UVA light; assay type: cell-based
# [27] = system: HeLa; test: Induction of cell morphological changes in human HeLa cells assessed as appearance of rounded cells at 3 to 5 uM after 24 hrs by Hoechst 33258 staining-based phase contrast microscopy in presence of UVA light; assay type: functional
# [28] = system: HeLa; test: Induction of cell morphological changes in human HeLa cells assessed as deep deformation of cell membrane at LD90 after 24 hrs by Hoechst 33258 staining-based phase contrast microscopy in presence of 1 to 2 J/Cm'2 UVA light; assay type: functional
Compound,Drug uptake [1],Drug uptake [2],Drug uptake [3],Drug uptake [4],"viability at 6 h, 10 µM [5] [%]",LD50 [6] [×10⁻⁶ M],mortality [7] [%],mortality [8] [%],mortality [9] [%],mortality [10] [%],mortality [11] [%],mortality [12] [%],Activity [13],Activity [14],Activity [15],Activity [16],Activity [17],Activity [18],Activity [19],Activity [20],further results
COc1cc(C#Cc2ccc(C#Cc3cc(OC)c(C#CCO[C@@H]4O[C@H](CO)[C@@H](O)[C@H](O)[C@H]4O)cc3OC)c(N(C)C)c2)c(OC)cc1C#CCO[C@@H]1O[C@H](CO)[C@@H](O)[C@H](O)[C@H]1O,Active,Active,Active,Active,85.6,3,> 50,>50,>50,> 50,>50,>50,Toxic,Active,Active,Active,Toxic,Active,Active,Active,Activity [21]: Active; Activity [22]: Active; Activity [23]: Active; Activity [24]: Active; Activity [25]: Active; Activity [26]: Non-toxic; Activity [27]: Active; Activity [28]: Active
COc1cc(C#Cc2ccc(C#CCO[C@@H]3O[C@H](CO)[C@@H](O)[C@H](O)[C@H]3O)cc2N(C)C)c(OC)cc1C#Cc1ccc(C#CCO[C@@H]2O[C@H](CO)[C@@H](O)[C@H](O)[C@H]2O)cc1N(C)C,Active,Active,Active,Active,80.1,3,> 50,>50,>50,> 50,>50,>50,Toxic,Active,Active,Active,Toxic,Active,Active,Active,Activity [21]: Active; Activity [22]: Active; Activity [23]: Active; Activity [24]: Active; Activity [25]: Active; Activity [26]: Non-toxic; Activity [27]: Active; Activity [28]: Active
